In ChEMBL document CHEMBL1132241, “Novel multidrug resistance reversal agents” (J Med Chem, 1999):

Tests used:
[1] = Partition coefficient (logP); format: physicochemical; settings: octanol/water
[2] = In vitro concentration at which 50% of human colon carcinoma cells (S1-B1-20) resistant to bisantrene have survived; format: ADME, cell-based, S1B1-20; settings: S1-B1-20 human colon carcinoma cells resistant to bisantrene, read-out: LD50 (the source's name)
In short: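 S1-B1-20 cells (LS 174 T-derived S1 clone selected in bisantrene over 12–16 weeks), trypsinized, 20 000 cells/well. Test agent alone in DMSO (≤0.1% final), 0.1–80 µM, 3 days at 37 °C, 7% CO2. Survival by sulforhodamine B read at 540 nm versus untreated cells. Two to four measurement sets were made, and the value is the concentration giving 50% survival from a best-fit curve.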

S1B1-20 = assay: In vitro concentration required to inhibit tumor activity on subclone of human colon carcinoma cells (S1-B1-20) resistant to bisantrene; format: functional, cell-based
In short: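 S1-B1-20 cells (S1 clone of LS 174 T, selected in bisantrene over 12–16 weeks) plated at 20 000 cells/well with or without 20 μM bisantrene, plus test agent 0.1–80 μM from DMSO stock (final DMSO ≤0.1%). 3 days, 37 °C, 7% CO2. Survival by sulforhodamine B at 540 nm. IC50 from best-fit curve of difference score (survival alone minus survival with bisantrene) at 50; 2–4 sets of measurements.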

Mus musculus [3] = assay: Relative tumor growth inhibition against human epidermoid carcinoma KB/8.5 implanted subcutaneously only in mice at 8 mg/kg (DOX); format: functional; settings: route subcutaneous
In short: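 KB/8.5 cells grown in RPMI 1640 with 5% fetal calf serum plus colchicine (10 ng/mL), which was removed for two passages. 8 × 10^6 cells were then implanted sc in athymic nude mice. At 100-300 mg tumor mass, mice were grouped 5-10/group. Doxorubicin was given as a single iv dose (8 mg/kg). Tumor mass was measured on day 14, and relative growth was compared with saline control.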

Mus musculus [4] = assay: Percent tumor growth inhibition against human epidermoid carcinoma KB/8.5 implanted subcutaneously in mice at 100 mg/kg of compound along with 8 mg/kg (DOX ) was determined; format: functional
In short: (§1)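 Athymic nude mice bearing sc KB/8.5 tumors (8×10^6 cells, colchicine withdrawn for two passages), grouped at 100–300 mg tumor mass, 5–10 mice/group. Doxorubicin 8 mg/kg given once iv; reversal agent or placebo given sc 2 h before and 2 h after. Tumor mass on day 14 used for relative tumor growth versus doxorubicin alone; Student t-test on log RTG.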

Mus musculus [5] = assay: Percent tumor growth inhibition against human epidermoid carcinoma KB/8.5 implanted subcutaneously in mice at 200 mg/kg of compound along with 8 mg/kg (DOX ) was determined; format: functional; in short: as §1

| Compound | logP [1] | CC50 [2] [µM] | IC50 (S1B1-20; Homo sapiens, S1B1-20) [µM] | logP ([1]; read-out: logP) | Relative tumor growth (Mus musculus [3]) | TGI (Mus musculus [4]) [%] | TGI (Mus musculus [5]) [%] | Relative tumor growth (Mus musculus [3]; 8 mg/kg) | IC50 (S1B1-20; s1b1-20) [µM] |
| --- | --- | --- | --- | --- | --- | --- | --- | --- | --- |
| COc1cc2c(cc1OC)CN(CCCCCCC(Sc1ccc(C)cc1)c1ccc(OC)c(O[Si](C)(C)C(C)(C)C)c1)CC2 (stereo not drawn) | 11.68 | 49.1 | 10.7 | – | – | – | – | – | – |
| COc1ccc(C(C#N)(CCCCN2CCc3cc(OC)c(OC)cc3C2)Sc2ccc(C)cc2)cc1OC (stereo not drawn) | – | 41.8 | 0.62 | 5.65 | – | – | – | – | – |
| COc1ccc(C(CCCCCCN2Cc3cc(OC)c(OC)cc3C2)Sc2ccc(C)cc2)cc1OC (stereo not drawn) | – | 22.1 | 1.84 | 7.32 | 75 | 60 | – | – | – |
| CCCCCSC(CCCCCN1CCc2cc(OC)c(OC)cc2C1)c1ccc(OC)c(OC)c1 (stereo not drawn) | – | 16.3 | 0.5 | 5.66 | – | – | – | – | – |
| COc1ccc(C(CCCCCCN2CCc3cc(OC)c(OC)cc3C2)Sc2ccc(C)cc2)cc1O (stereo not drawn) | – | 13.1 | 0.84 | 7.67 | 75 | – | 54 | – | – |
| COc1ccc(C(C#N)(CCCCCN2CCc3cc(OC)c(OCCCl)cc3C2)SC2CCCCC2)cc1OC (stereo not drawn) | – | – | – | 6.87 | – | – | – | – | – |
| COc1ccc(C(C#N)(CCCCCN2Cc3cc(Cl)c(Cl)cc3C2)Sc2ccc(C)cc2)cc1OC (stereo not drawn) | – | – | 10.5 | 7.4 | 57 | – | 94 | – | – |
| COc1ccc2c(c1)CCN(CCCCCC(Sc1ccc(C)cc1)c1ccc(OC)c(OC)c1)C2 (stereo not drawn) | – | 22.2 | 3.09 | 7.88 | – | – | – | – | – |
| COc1cc2c(cc1OC)CN(CCCCCCC(Sc1ccc(C)cc1)c1ccc(OC)c(OCCCl)c1)CC2 (stereo not drawn) | – | 10.3 | 0.96 | 8.54 | – | – | – | – | – |
| COc1ccc(C(CCCCCN2CCc3cc4c(cc3C2)OCO4)Sc2ccc(C)cc2)cc1OC (stereo not drawn) | – | 24.9 | – | 7.31 | 100 | – | 57 | – | – |
| COc1cc2c(cc1O)CN(CCCCCC(C#N)(Sc1ccc(C)cc1)c1ccc(OC)c(OC)c1)CC2 (stereo not drawn) | – | 24.9 | 3.11 | 5.9 | – | – | – | – | – |
| COc1cc2c(cc1O)CN(CCCCCC(C#N)(SC1CCCCC1)c1ccc(OC)c(OC)c1)CC2 (stereo not drawn) | – | – | – | 6 | – | – | – | – | – |
| COc1ccc(C(CCCCCCN2CCc3cc(OC)c(OC)cc3C2)Sc2ccc(C)cc2)cc1OC (stereo not drawn) | – | 13.2 | 0.9 | 7.95 | 45 | 64 | – | – | – |
| COc1ccc(CC2c3cc(OC)c(OC)cc3CCN2CCCCCC(C#N)(Sc2ccc(C)cc2)c2ccc(OC)c(OC)c2)cc1OC (stereo not drawn) | – | 78.2 | 1.06 | 7.57 | 64 | – | 58 | – | – |
| COc1ccc(C(CCCCCN2CCc3cc(OC)c(OC)cc3C2)SC(C)(C)C)cc1OC (stereo not drawn) | – | 76.8 | 3.58 | 6.54 | 67 | – | 53 | – | – |
| COc1ccc(C(C#N)(CCCCN2CCc3cc(OC)c(OC)cc3C2)Sc2ccc(C)cc2)cc1OC.ClCCl (stereo not drawn) | 5.65 | – | – | – | – | – | – | – | – |
| COc1ccc(C(C#N)(CCCCCN2CCc3cc(OC)c(OC)cc3C2)Sc2ccccn2)cc1OC (stereo not drawn) | – | 50.8 | 2.12 | 4.72 | – | – | – | – | – |
| CCC(CCCCCN1CCc2cc(OC)c(OC)cc2C1)(Sc1ccc(C)cc1)c1ccc(OC)c(OC)c1 (stereo not drawn) | – | 11.8 | 1.23 | 8.34 | 77 | 72 | – | – | – |
| COc1ccc(C(C#N)(CC#CCCN2CCc3cc(OC)c(OC)cc3C2)Sc2ccc(C)cc2)cc1OC (stereo not drawn) | – | 36 | 0.97 | 5.52 | – | – | – | – | – |

| Compound | logP [1] | CC50 [2] [µM] | IC50 (S1B1-20; Homo sapiens, S1B1-20) [µM] | logP ([1]; read-out: logP) | Relative tumor growth (Mus musculus [3]) | TGI (Mus musculus [4]) [%] | TGI (Mus musculus [5]) [%] | Relative tumor growth (Mus musculus [3]; 8 mg/kg) | IC50 (S1B1-20; s1b1-20) [µM] |
| --- | --- | --- | --- | --- | --- | --- | --- | --- | --- |
| COc1ccc(C(C#N)(CCCCCN2Cc3cc(OC)c(OC)cc3C2)SC2CCCCC2)cc1OC (stereo in doubt; 46) | – | 11.8 | 0.26 | 5.65 | – | – | – | – | – |
| COc1cc2c(cc1O)CN(CCCCCC(C#N)(Sc1ccc(C)cc1)c1ccc(OC)c(OC)c1)C2 (stereo not drawn) | – | – | – | 5.78 | – | – | – | – | – |
| COc1ccc(C(C#N)(CCCCCN2Cc3cc(OC)c(OCCCl)cc3C2)Sc2ccc(C)cc2)cc1OC (stereo not drawn) | – | – | – | 6.14 | – | – | – | – | – |
| COc1ccc(C(C#N)(CCCCCN2Cc3cc(OC)c(OCCn4ccnc4)cc3C2)Sc2ccc(C)cc2)cc1OC (stereo not drawn) | – | 8.37 | 0.5 | 5.23 | – | – | – | – | – |
| COc1ccc(C(CCCCCN2CCc3cc(OC)c(OC)cc3C2)SC2CCCCC2)cc1OC (stereo not drawn) | – | 16.1 | 0.73 | 7.33 | 67 | 57 | – | – | – |
| COc1ccc(CCN(C)CCCC(C#N)(c2ccc(OC)c(OC)c2)C(C)C)cc1OC (stereo not drawn) [VERAPAMIL] | – | – | 17.3 | – | – | – | – | – | – |
| COc1ccc(C(C#N)(CCCCCN2CCc3cc(OC)c(OCc4ccccc4)cc3C2)Sc2ccc(C)cc2)cc1OC (stereo not drawn) | – | 40 | 0.85 | 7.95 | 100 | – | 71 | – | – |
| COc1cc2c(cc1OC)CN(CCCCCCC(Sc1ccc(C)cc1)c1ccc(OC)c(OCCn3ccnc3)c1)CC2 (stereo in doubt; 37b) | – | 5.52 | – | 7.63 | – | 67 | – | 72 | 0.69 |
| COc1ccc(C(CCCN2CCc3cc(OC)c(OC)cc3C2)Sc2ccc(C)cc2)cc1OC (stereo not drawn) | – | 25.8 | 1.23 | 6.36 | – | – | – | – | – |
| COc1ccc(C(C#N)(CCCCCN2CCc3cc(OC)c(OC)cc3C2)SC2CCCCC2)cc1OC (stereo not drawn) | – | 14 | 0.46 | 6.28 | 67 | 69 | – | – | – |
| COc1ccc(C(C#N)(CCCCCN2CCc3cc(OC)c(OCCN(C)C)cc3C2)Sc2ccc(C)cc2)cc1OC (stereo not drawn) | – | 6.68 | – | 6.1 | – | – | – | – | – |
| COc1ccc(C(C#N)(Cc2cccc(CN3CCc4cc(OC)c(OC)cc4C3)c2)Sc2ccc(C)cc2)cc1OC (stereo not drawn) | – | 23.3 | 2.19 | 5.91 | – | – | – | – | – |
| COc1cc2c(cc1OC)CN(CCCCCCC(Sc1ccc(C)cc1)c1ccc(F)cc1)CC2 (stereo not drawn) | – | 27 | 2.7 | 8.63 | – | – | – | – | – |
| COc1ccc(C(C#N)(CCCCCN2CCc3cc(OC)c(OCCn4ccnc4)cc3C2)SC2CCCCC2)cc1OC (stereo not drawn) | – | 8.39 | 0.96 | 5.96 | – | – | – | – | – |
| COc1ccc(C(CCCCCN2CCc3cc(OC)c(OC)cc3C2)SCc2ccccc2)cc1OC (stereo not drawn) | – | 15.1 | 1.98 | 6.63 | 77 | 68 | – | – | – |
| COc1cc2c(cc1OC)CN(CCCCCC(Sc1ccc(C)cc1)c1ccc(OC(F)(F)F)cc1)CC2 (stereo not drawn) | – | 16.9 | 2.07 | 8.44 | 100 | 51 | – | – | – |
| COc1ccc(C(C#N)(CCCN2CCc3cc(O)c(O)cc3C2C)Sc2ccc(C)cc2)cc1OC (stereo not drawn) | – | – | 4.7 | 4.92 | – | – | – | – | – |
| COc1ccc(C(C#N)(CCCCCN2CCc3cc(OC)c(OCCn4ccnc4)cc3C2)Sc2ccc(C)cc2)cc1OC (stereo in doubt; 48) | – | 11.6 | 0.53 | 5.86 | – | – | – | – | – |
| COc1ccc(C(CCCCCCN2CCc3cc(OC)c(OC)c(OC)c3C2)Sc2ccc(C)cc2)cc1OC (stereo not drawn) | – | 14 | 0.7 | 7.38 | 64 | 54 | – | – | – |
